Tests used:
[1] = tested on: Mus musculus; assay: Effect on the mean body weight of mice on day 1 (pre) of swiss CD-1 mice (charles river), in groups of six dosed orally once per day for 4 days with 50 mg/kg of compound; assay type: functional; conditions: route oral
Outline: (§1)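 Swiss CD-1 mice (20–25 g) in groups of six; vehicle controls in three cages of three. Compound 50 mg/kg or vehicle (2% Tween 80/saline) given by gavage each afternoon for 4 consecutive days. Body weight taken before dosing (day 1) and on the morning of day 5. Mice were then killed under halothane and heart and liver weighed, per 10 g body weight. Bonferroni t test.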

[2] = tested on: Mus musculus; assay: Effect on the mean heart weight of mice on day 1 (pre) of swiss CD-1 mice (charles river), in groups of six dosed orally once per day for 4 days with 50 mg/kg of compound; expressed as mg/10 g body weight; assay type: functional; conditions: route oral
[3] = species on record: Mus musculus; assay: Percent plasma glucose concentration of drug treated mice (ob/ob) relative to vehicle control animals; assay type: functional
Outline: (§2)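 Female ob/ob mice, 10 weeks old, fed ad libitum, in groups of 7–11. Dosed po once daily for 4 days in 0.5% methyl cellulose vehicle. Decapitated the next morning; 0.1 mL blood into saline with Trasylol and EDTA; plasma glucose by autoanalyzer. Reciprocal-transformed (y = 160/x) harmonic mean given as % of vehicle. Bonferroni-adjusted comparisons.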

[4] = tested on: Mus musculus; assay: Effect on the mean liver weight of mice on day 1 (pre) of swiss CD-1 mice (charles river), in groups of six dosed orally once per day for 4 days with 50 mg/kg of compound; expressed as mg/10 g body weight; assay type: functional; conditions: route oral
[5] = tested on: Mus musculus; assay: Effect on the mean body weight of mice on day 5 (post) of swiss CD-1 mice (charles river), in groups of six dosed orally once per day for 4 days with 50 mg/kg of compound; assay type: functional; conditions: route oral; outline: as §1
[6] = tested on: Mus musculus; assay: Percent plasma glucose concentration of drug treated mice (ob/ob) relative to vehicle control animals following 75 mg/kg administration.; assay type: functional; outline: as §2
[7] = tested on: Mus musculus; assay: Effect on the mean body weight of mice on day 1 (pre) of swiss CD-1 mice (charles river), in groups of six dosed orally once per day for 4 days with 50 mg/kg of compound; […]; assay type: functional; conditions: route oral
[8] = tested on: Mus musculus; assay: Percent plasma glucose concentration of drug treated mice (ob/ob) relative to vehicle control animals was determined at the dose of 75 mg/kg

Row | SMILES | Body weight [1] [g] | Heart weight [2] [mg 10g-1] | Activity [3] [%] | Liver weight [4] [g 10g-1] | Body weight [5] [g] | Activity [6] [%] | Body weight [7] [g] | Activity [8] [%]
1 | O=C(Nc1ccc(Cc2nn[nH]n2)cc1)C(F)(F)C(F)(F)C(F)(F)C(F)(F)C(F)(F)C(F)(F)C(F)(F)F | 30.5 | 39 | 66 | 1.25 | 31.4 |  |  | 
2 | Cl.Nc1ccc(Cc2nn[nH]n2)cc1 |  | 43 |  | 0.591 | 30.1 | 93 | 29.8 | 
3 | CCCCCCCC(=O)NNC(=O)C(F)(F)C(F)(F)C(F)(F)C(F)(F)C(F)(F)C(F)(F)C(F)(F)F | 30.6 | 37 |  | 1.44 | 30.6 | 74 |  | 
4 | FC(F)(F)C(F)(F)C(F)(F)C(F)(F)C(F)(F)C(F)(F)C(F)(F)CNc1ccc(Cc2nn[nH]n2)cc1 | 30.3 | 39 |  | 0.856 | 31.2 | 57 |  | 
5 | CCCCN(Cc1ccccc1)C(=O)C(F)(F)C(F)(F)C(F)(F)C(F)(F)C(F)(F)C(F)(F)C(F)(F)F | 30.8 | 40 |  | 1.18 | 31.1 | 61 |  | 
6 | O=C(Nc1ccc(Cc2nn[n-]n2)cc1)C(F)(F)C(F)(F)C(F)(F)F.[Na+] |  |  |  |  |  |  |  | 67
7 | CN(C(=O)C(F)(F)C(F)(F)C(F)(F)C(F)(F)C(F)(F)C(F)(F)C(F)(F)F)c1ccc(Cc2nnnn2C)cc1 | 29.9 | 41 | 67 | 0.942 | 31.1 |  |  | 
8 | O=C(Nc1ccc(Cc2nnn(Cc3ccccc3)n2)cc1)C(F)(F)C(F)(F)C(F)(F)C(F)(F)C(F)(F)C(F)(F)C(F)(F)F | 30.3 | 41 | 68 | 0.787 | 31.4 |  |  | 
9 | CCCCCCC(F)(F)C(=O)Nc1ccc(Cc2nn[nH]n2)cc1 | 30.4 | 43 |  | 0.671 | 31.7 | 80 |  | 
10 | O=C(N(Cc1ccccc1)c1ccc(Cc2nn[nH]n2)cc1)C(F)(F)C(F)(F)C(F)(F)C(F)(F)C(F)(F)C(F)(F)C(F)(F)C(F)(F)F | 29.8 | 39 | 55 | 1.11 | 31.3 |  |  | 
11 | O=C(Nc1ccncc1)C(F)(F)C(F)(F)C(F)(F)C(F)(F)C(F)(F)C(F)(F)C(F)(F)F | 30.7 | 39 | 66 | 1.08 | 32.4 |  |  | 

Source: ChEMBL document CHEMBL1125399, “Perfluorocarbon-based antidiabetic agents” (1992)
